ChEMBL document CHEMBL4364301 (Eur J Med Chem, 2019)

Experiments:
Assay type in all cases: functional
VCaP [1] = experiment: Antiproliferative activity against human VCaP cells assessed as T/C value at 1 x 10^1 uM incubated for 96 hrs by propidium iodide based 2D monolayer assay
Procedure, shortened: (§1)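 Cells were kept in RPMI 1640 with 25 mM HEPES, 10% FCS and gentamicin at 37 °C under 5% CO2, and plated at 4,000-20,000 cells/well. After 24 h recovery, compound in medium or medium alone (control wells) was added at 10 half-log concentrations from 0.0032 to 100 µM, in triplicate, with at most 0.3% DMSO. After 96 h, wells were PBS-washed, stained with 7 µg/ml PI and 0.1% Triton X-100, and fluorescence read at 530/620 nm. IC50 came from a 4-parameter fit, geometric mean.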

CWR22R [2] = experiment: Antiproliferative activity against human 22Rv1 cells assessed as T/C value at 1 x 10^-2 uM incubated for 96 hrs by propidium iodide based 2D monolayer assay; procedure, shortened: as §1
VCaP [3] = experiment: Antiproliferative activity against human VCaP cells assessed as reduction in cell growth incubated for 96 hrs by propidium iodide based 2D monolayer assay
Procedure, shortened: (§2)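 VCaP cells in RPMI 1640 with 10% FCS at 37 °C, 5% CO2, seeded 4,000–20,000 cells/well and left 24 h before dosing. Compounds from DMSO stocks were diluted in half-log steps in medium, 10 concentrations 0.0032–100 μM, triplicate wells, max 0.3% DMSO. After 96 h, cells were washed, stained with 7 μg/ml propidium iodide plus 0.1% Triton X-100 for 1–2 h at room temperature, and fluorescence read at ex 530/em 620 nm.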

VCaP [4] = experiment: Antiproliferative activity against human VCaP cells assessed as T/C value at 1 x 10^-2 uM incubated for 96 hrs by propidium iodide based 2D monolayer assay; procedure, shortened: as §1
LNCaP [5] = experiment: Antiproliferative activity against human LNCAP cells assessed as T/C value at 1 x 10^1 uM incubated for 96 hrs by propidium iodide based 2D monolayer assay; procedure, shortened: as §1
VCaP [6] = experiment: Antiproliferative activity against human VCaP cells assessed as T/C value at 3.2 uM incubated for 96 hrs by propidium iodide based 2D monolayer assay; procedure, shortened: as §1
DU-145 [7] = experiment: Antiproliferative activity against human DU145 cells assessed as T/C value at 3.2 x 10^1 uM incubated for 96 hrs by propidium iodide based 2D monolayer assay; procedure, shortened: as §1
VCaP [8] = experiment: Antiproliferative activity against human VCaP cells assessed as T/C value at 3.2 x 10^-2 uM incubated for 96 hrs by propidium iodide based 2D monolayer assay; procedure, shortened: as §2
CWR22R [9] = experiment: Antiproliferative activity against human 22Rv1 cells assessed as T/C value at 1 uM incubated for 96 hrs by propidium iodide based 2D monolayer assay; procedure, shortened: as §1
DU-145 [10] = experiment: Antiproliferative activity against human DU145 cells assessed as T/C value at 1 x 10^-2 uM incubated for 96 hrs by propidium iodide based 2D monolayer assay
Procedure, shortened: as §1, with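 “After” for “Cells were kept in RPMI 1640 with 25 mM HEPES, 10% FCS and gentamicin at 37 °C under 5% CO2, and plated at 4,000-20,000 cells/well. After”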

VCaP [11] = experiment: Antiproliferative activity against human VCaP cells assessed as T/C value at 1 uM incubated for 96 hrs by propidium iodide based 2D monolayer assay; procedure, shortened: as §1
CWR22R [12] = experiment: Antiproliferative activity against human 22Rv1 cells assessed as T/C value at 1 x 10^1 uM incubated for 96 hrs by propidium iodide based 2D monolayer assay; procedure, shortened: as §1
LNCaP [13] = experiment: Antiproliferative activity against human LNCAP cells assessed as T/C value at 3.2 x 10^-2 uM incubated for 96 hrs by propidium iodide based 2D monolayer assay; procedure, shortened: as §1
DU-145 [14] = experiment: Antiproliferative activity against human DU145 cells assessed as T/C value at 1 x 10^-1 uM incubated for 96 hrs by propidium iodide based 2D monolayer assay
Procedure, shortened: as §1, with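 “After” for “Cells were kept in RPMI 1640 with 25 mM HEPES, 10% FCS and gentamicin at 37 °C under 5% CO2, and plated at 4,000-20,000 cells/well. After”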

LNCaP [15] = experiment: Antiproliferative activity against human LNCAP cells assessed as T/C value at 3.2 x 10^-1 uM incubated for 96 hrs by propidium iodide based 2D monolayer assay; procedure, shortened: as §1
DU-145 [16] = experiment: Antiproliferative activity against human DU145 cells assessed as T/C value at 3.2 x 10^-2 uM incubated for 96 hrs by propidium iodide based 2D monolayer assay
Procedure, shortened: as §1, with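 “After” for “Cells were kept in RPMI 1640 with 25 mM HEPES, 10% FCS and gentamicin at 37 °C under 5% CO2, and plated at 4,000-20,000 cells/well. After”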

LNCaP [17] = experiment: Antiproliferative activity against human LNCAP cells assessed as T/C value at 3.2 x 10^1 uM incubated for 96 hrs by propidium iodide based 2D monolayer assay; procedure, shortened: as §1
CWR22R [18] = experiment: Antiproliferative activity against human 22Rv1 cells assessed as T/C value at 1 x 10^-1 uM incubated for 96 hrs by propidium iodide based 2D monolayer assay; procedure, shortened: as §1
DU-145 [19] = experiment: Antiproliferative activity against human DU145 cells assessed as T/C value at 3.2 x 10^-1 uM incubated for 96 hrs by propidium iodide based 2D monolayer assay
Procedure, shortened: as §1, with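 “After” for “Cells were kept in RPMI 1640 with 25 mM HEPES, 10% FCS and gentamicin at 37 °C under 5% CO2, and plated at 4,000-20,000 cells/well. After”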

CWR22R [20] = experiment: Antiproliferative activity against human 22Rv1 cells assessed as T/C value at 1 x 10^2 uM incubated for 96 hrs by propidium iodide based 2D monolayer assay; procedure, shortened: as §1
CWR22R [21] = experiment: Antiproliferative activity against human 22Rv1 cells assessed as T/C value at 3.2 x 10^1 uM incubated for 96 hrs by propidium iodide based 2D monolayer assay; procedure, shortened: as §1
DU-145 [22] = experiment: Antiproliferative activity against human DU145 cells assessed as T/C value at 3.2 x 10^-3 uM incubated for 96 hrs by propidium iodide based 2D monolayer assay
Procedure, shortened: as §1, with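 “After” for “Cells were kept in RPMI 1640 with 25 mM HEPES, 10% FCS and gentamicin at 37 °C under 5% CO2, and plated at 4,000-20,000 cells/well. After”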

CWR22R [23] = experiment: Antiproliferative activity against human 22Rv1 cells assessed as T/C value at 3.2 x 10^-1 uM incubated for 96 hrs by propidium iodide based 2D monolayer assay; procedure, shortened: as §1
DU-145 [24] = experiment: Antiproliferative activity against human DU145 cells assessed as T/C value at 1 uM incubated for 96 hrs by propidium iodide based 2D monolayer assay
Procedure, shortened: as §1, with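 “After” for “Cells were kept in RPMI 1640 with 25 mM HEPES, 10% FCS and gentamicin at 37 °C under 5% CO2, and plated at 4,000-20,000 cells/well. After”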

CWR22R [25] = experiment: Antiproliferative activity against human 22Rv1 cells assessed as T/C value at 3.2 uM incubated for 96 hrs by propidium iodide based 2D monolayer assay; procedure, shortened: as §1
CWR22R [26] = experiment: Antiproliferative activity against human 22Rv1 cells assessed as reduction in cell growth incubated for 96 hrs by propidium iodide based 2D monolayer assay; conditions: 22Rv1, 96 h
Procedure, shortened: as §1, with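 “After” for “Cells were kept in RPMI 1640 with 25 mM HEPES, 10% FCS and gentamicin at 37 °C under 5% CO2, and plated at 4,000-20,000 cells/well. After”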

DU-145 [27] = experiment: Antiproliferative activity against human DU145 cells assessed as T/C value at 3.2 uM incubated for 96 hrs by propidium iodide based 2D monolayer assay; procedure, shortened: as §1
DU-145 [28] = experiment: Antiproliferative activity against human DU145 cells assessed as reduction in cell growth incubated for 96 hrs by propidium iodide based 2D monolayer assay; conditions: DU-145, 96 h
Procedure, shortened: as §1, with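 “After” for “Cells were kept in RPMI 1640 with 25 mM HEPES, 10% FCS and gentamicin at 37 °C under 5% CO2, and plated at 4,000-20,000 cells/well. After”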

VCaP [29] = experiment: Antiproliferative activity against human VCaP cells assessed as T/C value at 3.2 x 10^-1 uM incubated for 96 hrs by propidium iodide based 2D monolayer assay; procedure, shortened: as §2
CWR22R [30] = experiment: Antiproliferative activity against human 22Rv1 cells assessed as T/C value at 3.2 x 10^-2 uM incubated for 96 hrs by propidium iodide based 2D monolayer assay; procedure, shortened: as §1
DU-145 [31] = experiment: Antiproliferative activity against human DU145 cells assessed as T/C value at 1 x 10^1 uM incubated for 96 hrs by propidium iodide based 2D monolayer assay
Procedure, shortened: as §1, with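 “After” for “Cells were kept in RPMI 1640 with 25 mM HEPES, 10% FCS and gentamicin at 37 °C under 5% CO2, and plated at 4,000-20,000 cells/well. After”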

| Structure (SMILES) | T/C (VCaP [1]) [%] | T/C (CWR22R [2]) [%] | IC50 (VCaP [3]) [µM] | IC70 (VCaP [3]) [µM] | T/C (VCaP [4]) [%] | T/C (LNCaP [5]) [%] | T/C (VCaP [6]) [%] | T/C (DU-145 [7]) [%] | T/C (VCaP [8]) [%] | T/C (CWR22R [9]) [%] | T/C (DU-145 [10]) [%] | T/C (VCaP [11]) [%] | T/C (CWR22R [12]) [%] | T/C (LNCaP [13]) [%] | T/C (DU-145 [14]) [%] | T/C (LNCaP [15]) [%] | T/C (DU-145 [16]) [%] | T/C (LNCaP [17]) [%] | T/C (CWR22R [18]) [%] | T/C (DU-145 [19]) [%] | further results |
| --- | --- | --- | --- | --- | --- | --- | --- | --- | --- | --- | --- | --- | --- | --- | --- | --- | --- | --- | --- | --- | --- |
| CC(O)(COc1cccc(S(F)(F)(F)(F)F)c1)C(=O)Nc1cc(C(F)(F)F)cc(C(F)(F)F)c1 (racemic) | 32 | 105 | 2.7 | 5.41 | 99 | 2 | 34 | 3 | 90 | 94 | 101 | 88 | 12 | 83 | 119 | 83 | 105 | 1 | 99 | 117 | T/C (CWR22R [20]): 2%; T/C (CWR22R [21]): 2%; T/C (DU-145 [22]): 104%; T/C (CWR22R [23]): 101%; T/C (DU-145 [24]): 120%; T/C (CWR22R [25]): 29%; IC50 (CWR22R [26]): 2.3 µM; IC70 (CWR22R [26]): 3.17 µM; T/C (DU-145 [27]): 105%; IC50 (DU-145 [28]): 5.7 µM; IC70 (DU-145 [28]): 6.66 µM; T/C (VCaP [29]): 92%; T/C (CWR22R [30]): 109%; T/C (DU-145 [31]): 6% |
| CC(O)(COc1ccc(S(F)(F)(F)(F)F)cc1)C(=O)Nc1cc(C(F)(F)F)cc(C(F)(F)F)c1 (racemic) | 21 | 106 | 2.4 | 3.22 | 102 | 8 | 30 | 6 | 96 | 109 | 104 | 98 | 13 | 99 | 109 | 97 | 106 | 2 | 106 | 115 | T/C (CWR22R [20]): 4%; T/C (CWR22R [21]): 7%; T/C (DU-145 [22]): 103%; T/C (CWR22R [23]): 110%; T/C (DU-145 [24]): 117%; T/C (CWR22R [25]): 52%; IC50 (CWR22R [26]): 3.2 µM; IC70 (CWR22R [26]): 4.07 µM; T/C (DU-145 [27]): 104%; IC50 (DU-145 [28]): 6.5 µM; IC70 (DU-145 [28]): 7.99 µM; T/C (VCaP [29]): 91%; T/C (CWR22R [30]): 105%; T/C (DU-145 [31]): 16% |
| CC(O)(COc1cc(C(F)(F)F)cc(C(F)(F)F)c1)C(=O)Nc1cccc(S(F)(F)(F)(F)F)c1 (racemic) | 37 | 105 | 2.8 | 3.24 | 87 | 2 | 33 | 5 | 87 | 102 | 104 | 94 | 13 | 74 | 114 | 67 | 114 | 1 | 106 | 116 | T/C (CWR22R [20]): 2%; T/C (CWR22R [21]): 4%; T/C (DU-145 [22]): 107%; T/C (CWR22R [23]): 105%; T/C (DU-145 [24]): 123%; T/C (CWR22R [25]): 102%; IC50 (CWR22R [26]): 6.5 µM; IC70 (CWR22R [26]): 7.75 µM; T/C (DU-145 [27]): 115%; IC50 (DU-145 [28]): 9.3 µM; IC70 (DU-145 [28]): 9.59 µM; T/C (VCaP [29]): 91%; T/C (CWR22R [30]): 110%; T/C (DU-145 [31]): 12% |
